10 compounds from ChEMBL document CHEMBL1124123, “Graphics computer-aided receptor mapping as a predictive tool for drug design: development of potent, selective, and stereospecific ligands for the 5-HT1A receptor” (J Med Chem, 1988) can be followed below.

Where only a bound is given, the exact number is not on record here.

The target of assay [1] is T1, Serotonin 2 (5-HT2) receptor (Rattus norvegicus, UniProt P30994+P08909+P14842). Nature of the assay: Binding affinity towards 5-hydroxytryptamine 2 receptor in rat brain membrane using […] as a selective ligand. The class given is cell membranes. A digest of the protocol: (§1)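 5-HT2 sites in rat brain were labelled with [3H]ketanserin in a radioligand receptor binding assay.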

The target of assay [2] is T2, 5-hydroxytryptamine receptor 1B (Rattus norvegicus, UniProt P28564). Nature of the assay: Binding affinity against 5-HT1B receptor in rat brain membrane using [3H]-5-HT in the presence of 8-OH-DPAT.
Assay [3] deals with T3, 5-hydroxytryptamine receptor 1A (Rattus norvegicus, UniProt P19327).
T3 sequence (P19327 whole entry): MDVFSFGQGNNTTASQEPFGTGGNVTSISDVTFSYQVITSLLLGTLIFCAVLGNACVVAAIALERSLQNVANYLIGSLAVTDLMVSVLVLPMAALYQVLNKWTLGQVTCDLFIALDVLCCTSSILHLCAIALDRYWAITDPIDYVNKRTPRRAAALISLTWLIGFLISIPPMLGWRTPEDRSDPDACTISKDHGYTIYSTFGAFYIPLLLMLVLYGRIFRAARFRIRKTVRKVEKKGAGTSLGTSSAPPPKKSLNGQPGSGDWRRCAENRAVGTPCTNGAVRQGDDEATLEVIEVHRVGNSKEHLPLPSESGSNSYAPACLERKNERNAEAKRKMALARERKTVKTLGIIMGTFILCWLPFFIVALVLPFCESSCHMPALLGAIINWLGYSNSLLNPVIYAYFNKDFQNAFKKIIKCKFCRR
Put plainly: Binding affinity towards 5-hydroxytryptamine 1A receptor in rat frontal cortex using [3H]8-OH-DPAT as a radioligand. The class given is tissue-based.

Assay [4] has as its target T4, Adrenergic receptor alpha-2 (Rattus norvegicus, UniProt P22086+P19328+P22909).
T4 sequence (P22086 whole entry): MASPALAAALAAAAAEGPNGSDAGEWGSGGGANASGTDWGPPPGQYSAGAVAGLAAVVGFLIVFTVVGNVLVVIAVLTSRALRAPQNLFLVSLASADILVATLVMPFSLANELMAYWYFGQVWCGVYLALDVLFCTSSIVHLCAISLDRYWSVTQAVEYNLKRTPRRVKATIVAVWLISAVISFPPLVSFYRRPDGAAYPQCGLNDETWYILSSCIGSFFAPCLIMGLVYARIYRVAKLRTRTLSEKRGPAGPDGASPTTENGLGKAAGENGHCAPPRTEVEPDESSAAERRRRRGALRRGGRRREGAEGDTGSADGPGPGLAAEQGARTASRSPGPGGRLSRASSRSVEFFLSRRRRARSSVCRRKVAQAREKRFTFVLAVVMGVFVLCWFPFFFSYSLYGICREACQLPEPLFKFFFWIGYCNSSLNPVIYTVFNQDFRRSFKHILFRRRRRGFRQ
T4 sequence (P19328 whole entry): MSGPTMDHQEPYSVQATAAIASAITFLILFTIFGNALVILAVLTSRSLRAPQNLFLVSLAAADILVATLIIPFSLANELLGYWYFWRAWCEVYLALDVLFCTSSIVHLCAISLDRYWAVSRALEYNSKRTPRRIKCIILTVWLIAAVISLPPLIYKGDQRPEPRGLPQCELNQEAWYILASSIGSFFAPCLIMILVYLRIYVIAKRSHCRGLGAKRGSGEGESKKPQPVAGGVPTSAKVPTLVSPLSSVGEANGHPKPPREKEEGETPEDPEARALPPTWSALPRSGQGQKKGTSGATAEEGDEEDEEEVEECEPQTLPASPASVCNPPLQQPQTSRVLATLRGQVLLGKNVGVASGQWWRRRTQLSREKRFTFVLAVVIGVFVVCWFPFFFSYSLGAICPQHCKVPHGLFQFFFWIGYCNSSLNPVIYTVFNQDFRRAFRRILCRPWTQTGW
T4 sequence (P22909 whole entry): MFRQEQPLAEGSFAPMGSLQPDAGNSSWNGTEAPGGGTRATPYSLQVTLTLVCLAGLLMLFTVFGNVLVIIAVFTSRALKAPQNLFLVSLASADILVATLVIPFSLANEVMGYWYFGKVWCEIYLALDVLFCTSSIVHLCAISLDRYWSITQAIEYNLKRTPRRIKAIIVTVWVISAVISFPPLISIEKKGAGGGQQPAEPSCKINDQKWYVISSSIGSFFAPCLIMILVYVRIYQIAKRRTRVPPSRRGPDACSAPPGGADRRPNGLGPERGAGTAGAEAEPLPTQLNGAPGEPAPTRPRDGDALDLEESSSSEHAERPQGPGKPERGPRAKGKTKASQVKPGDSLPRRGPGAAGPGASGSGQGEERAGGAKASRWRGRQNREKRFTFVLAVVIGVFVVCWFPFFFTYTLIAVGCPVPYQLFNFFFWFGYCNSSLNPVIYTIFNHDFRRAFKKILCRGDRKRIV
Put plainly: Binding affinity against alpha-2 adrenergic receptor in rat brain membrane using […] as a selective ligand. Type of assay: cell membranes. A digest of the protocol: (§2)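 Alpha2-adrenergic sites in rat brain were labelled with [3H]clonidine for radioligand binding.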

Assay [5] deals with T5, Adrenergic receptor alpha-1 (Rattus norvegicus, UniProt P15823+P23944+P43140).
T5 sequence (P15823 whole entry): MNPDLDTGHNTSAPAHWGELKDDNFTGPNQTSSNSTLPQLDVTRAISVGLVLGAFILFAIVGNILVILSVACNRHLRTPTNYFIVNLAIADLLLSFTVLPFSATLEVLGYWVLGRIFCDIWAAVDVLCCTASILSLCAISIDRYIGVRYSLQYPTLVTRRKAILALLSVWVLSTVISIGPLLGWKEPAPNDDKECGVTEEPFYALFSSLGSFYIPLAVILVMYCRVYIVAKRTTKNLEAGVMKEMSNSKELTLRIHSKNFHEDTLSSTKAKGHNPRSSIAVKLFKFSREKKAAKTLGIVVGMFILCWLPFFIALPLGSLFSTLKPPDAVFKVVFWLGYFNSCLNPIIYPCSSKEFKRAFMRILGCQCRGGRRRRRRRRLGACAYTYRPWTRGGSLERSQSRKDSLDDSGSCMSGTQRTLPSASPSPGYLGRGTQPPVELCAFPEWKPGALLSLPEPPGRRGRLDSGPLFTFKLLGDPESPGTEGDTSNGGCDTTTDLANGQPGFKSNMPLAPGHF
T5 sequence (P23944 whole entry): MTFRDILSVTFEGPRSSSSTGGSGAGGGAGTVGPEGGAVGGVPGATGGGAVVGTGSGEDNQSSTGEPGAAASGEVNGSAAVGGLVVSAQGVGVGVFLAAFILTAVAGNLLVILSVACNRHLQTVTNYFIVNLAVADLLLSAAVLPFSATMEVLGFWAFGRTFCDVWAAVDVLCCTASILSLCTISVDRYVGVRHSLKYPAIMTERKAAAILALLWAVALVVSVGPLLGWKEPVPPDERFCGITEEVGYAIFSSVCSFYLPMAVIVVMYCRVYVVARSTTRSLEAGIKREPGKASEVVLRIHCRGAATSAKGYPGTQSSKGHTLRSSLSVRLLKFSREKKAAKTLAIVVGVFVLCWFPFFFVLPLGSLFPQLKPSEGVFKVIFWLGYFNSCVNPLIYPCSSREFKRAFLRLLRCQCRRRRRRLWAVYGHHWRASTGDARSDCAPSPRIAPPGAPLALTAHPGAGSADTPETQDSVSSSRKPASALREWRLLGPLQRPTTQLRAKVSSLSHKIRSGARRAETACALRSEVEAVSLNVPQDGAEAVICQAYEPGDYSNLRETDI
T5 sequence (P43140 whole entry): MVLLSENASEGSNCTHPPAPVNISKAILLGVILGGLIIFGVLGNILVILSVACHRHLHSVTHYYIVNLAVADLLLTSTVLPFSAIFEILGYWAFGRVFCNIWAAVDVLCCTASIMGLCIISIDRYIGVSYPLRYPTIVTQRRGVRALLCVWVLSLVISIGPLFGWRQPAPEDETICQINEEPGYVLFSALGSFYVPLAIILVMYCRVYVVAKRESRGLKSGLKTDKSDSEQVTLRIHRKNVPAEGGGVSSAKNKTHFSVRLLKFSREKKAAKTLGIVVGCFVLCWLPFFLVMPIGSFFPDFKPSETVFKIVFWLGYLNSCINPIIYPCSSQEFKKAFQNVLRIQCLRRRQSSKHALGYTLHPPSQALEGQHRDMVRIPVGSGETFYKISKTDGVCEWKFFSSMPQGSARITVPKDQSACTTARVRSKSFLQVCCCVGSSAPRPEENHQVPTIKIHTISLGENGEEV
Put plainly: Binding affinity against alpha-1 adrenergic receptor in rat brain membrane using […] as a selective ligand. Type of assay: cell membranes. The method, boiled down:
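Alpha1-adrenergic binding in rat brain, using [3H]prazosin as the radioligand.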

Assay [6] has as its target T6, D(2) dopamine receptor (Rattus norvegicus, UniProt P61169). Nature of the assay: Binding affinity against Dopamine receptor D2 in rat brain membrane using [3H]domperidone as radioligand.
In assay [7] the target is T3, 5-hydroxytryptamine receptor 1A. Put plainly: Binding affinity towards 5-hydroxytryptamine 1A receptor in rat brain membrane using [3H]8-OH-DPAT as a selective ligand. The class given is cell membranes.
Assay [8] concerns the target T4, Adrenergic receptor alpha-2. Nature of the assay: Binding affinity against alpha-2 adrenergic receptor in rat brain membrane using […]. The class given is cell membranes. A digest of the protocol: as §2
For assay [9], the target named is T6, D(2) dopamine receptor. Put plainly: Binding affinity against Dopamine receptor D2 in rat brain membrane using [3H]-8-OH-DPAT as a selective ligand. Conditions: in the assay text read “[3H]domperidone as radioligand” for “[3H]-8-OH-DPAT as a selective ligand”. Type of assay: cell membranes. A digest of the protocol: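 D2 receptor binding in rat brain, using [3H]domperidone as the radioligand.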

Assay [10] addresses T1, Serotonin 2 (5-HT2) receptor. Put plainly: (§3) Binding affinity towards 5-hydroxytryptamine 2 receptor in rat frontal cortex using [3H]ketanserin as radioligand.
The target of assay [11] is T2, 5-hydroxytryptamine receptor 1B. Nature of the assay: Binding affinity against 5-HT1B receptor in rat frontal cortex using [3H]-5-HT in presence of 0.1 uM […]. Type of assay: tissue-based.
The target of assay [12] is T1, Serotonin 2 (5-HT2) receptor. Described as §3. Type of assay: tissue-based. The method, boiled down: as §1
For assay [13], the target named is T2, 5-hydroxytryptamine receptor 1B. Nature of the assay: Binding affinity towards 5-HT1B receptor in rat brain membrane using [3H]8-OH-DPAT as a selective ligand. Type of assay: cell membranes.

T6 sequence (P61169 whole entry): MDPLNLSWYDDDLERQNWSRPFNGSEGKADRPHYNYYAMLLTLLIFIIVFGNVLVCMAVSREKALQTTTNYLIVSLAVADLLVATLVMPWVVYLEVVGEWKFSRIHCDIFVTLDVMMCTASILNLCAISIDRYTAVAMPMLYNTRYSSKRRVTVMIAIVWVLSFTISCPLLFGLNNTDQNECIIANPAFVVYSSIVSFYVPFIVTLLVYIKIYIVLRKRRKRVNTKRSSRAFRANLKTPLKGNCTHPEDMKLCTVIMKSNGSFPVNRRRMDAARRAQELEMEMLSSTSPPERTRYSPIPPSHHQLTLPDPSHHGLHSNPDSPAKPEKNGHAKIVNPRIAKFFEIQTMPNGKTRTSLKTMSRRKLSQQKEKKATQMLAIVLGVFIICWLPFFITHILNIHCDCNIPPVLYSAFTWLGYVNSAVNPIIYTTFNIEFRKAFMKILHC
T2 sequence (P28564 whole entry): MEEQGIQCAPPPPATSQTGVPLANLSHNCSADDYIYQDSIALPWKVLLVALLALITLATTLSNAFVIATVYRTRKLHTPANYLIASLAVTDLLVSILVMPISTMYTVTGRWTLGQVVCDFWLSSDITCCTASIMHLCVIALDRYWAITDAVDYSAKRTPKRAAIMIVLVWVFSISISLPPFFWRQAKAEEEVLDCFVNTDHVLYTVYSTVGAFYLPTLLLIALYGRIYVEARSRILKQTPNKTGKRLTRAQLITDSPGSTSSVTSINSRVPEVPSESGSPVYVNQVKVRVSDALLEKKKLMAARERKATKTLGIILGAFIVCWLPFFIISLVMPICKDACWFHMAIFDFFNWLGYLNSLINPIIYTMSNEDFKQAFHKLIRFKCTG

Turning to `O=C1CC2(CCCC2)CC(=O)N1CCCCNCC1COc2c(ccc3ccccc23)O1` (stereo unspecified), the “Log IC50” value in assay [1] was -5.9; in [4], less than -5; in assay [5] it was -5.2. Besides, the IC50 in [2] was 3160 nM; in [3], 794 nM; at D(2) dopamine receptor [6], 316 nM.

Take `O=C1CC2(CCCC2)CC(=O)N1CCCCNCC1COc2cc3ccccc3cc2O1` (stereo unspecified): the “Log IC50” value in [5] is listed as -5.3. The compound also had an IC50 in assay [7] of 316 nM.

In the case of `O=C1CC2(CCCC2)CC(=O)N1CCCCNC[C@@H]1COc2ccccc2O1`, the “Log IC50” value in assay [1] is reported as -6.1; in assay [8] it was -6.2; in assay [5] it was -7.2. Also, the concentration for half-maximal inhibition (IC50) in assay [2] is 5010 nM; on D(2) dopamine receptor [9], 2510 nM; in assay [7], 20 nM.

With `O=C1CC2(CCCC2)CC(=O)N1CCCCNC[C@H]1COc2ccccc2O1`, the figures for the “Log IC50” value in assay [1], in [4] and in [5] were -6.7, -6.3 and -8, respectively. Also, the IC50 in assay [2] is 794 nM; in assay [3], 0.631 nM; on D(2) dopamine receptor [9] it was 79.4 nM.

With `O=C1CC2(CCCC2)CC(=O)N1CCCCNCC1COc2ccccc2O1` (stereo unspecified), the “Log IC50” value in assay [1] was -6.2; in [4], -6.4; in assay [5], -7.8. Further, the concentration for half-maximal inhibition (IC50) in assay [2] was 631 nM; in assay [3], 0.794 nM; on D(2) dopamine receptor [9], 158 nM.

For the compound `O=C1CC2(CCCC2)CC(=O)N1CCCCNCC1COc2ccc3ccccc3c2O1` (stereo unspecified), the “Log IC50” value is -6.8 in [1], less than -5 in [4] and -6.1 in assay [5]. For the same compound, the IC50 in assay [2] is 398 nM; in assay [3], 5.01 nM; at D(2) dopamine receptor [9], 158 nM.

Regarding `CSc1ccc2c(c1)[C@H](N1CCN(C)CC1)Cc1ccccc1S2`, the “Log IC50” value in assay [10] is -8.25. The concentration for half-maximal inhibition (IC50) in assay [11] is 3240 nM; in assay [7] it was 851 nM.

Consider `CSc1ccc2c(c1)[C@@H](N1CCN(C)CC1)Cc1ccccc1S2`, for which the “Log IC50” value in assay [12] was -8.2. Further, the concentration for half-maximal inhibition (IC50) in [3] is 95.5 nM; in [13] it was 182 nM.

`CCCN(CCC)C1CCc2cccc(O)c2C1` (stereo unspecified) [8-OH-DPAT]: the “Log IC50” value in assay [10] was -5.

With `O=C(CCCN1CCC2(CC1)C(=O)NCN2c1ccccc1)c1ccc(F)cc1` [SPIPERONE], the concentration for half-maximal inhibition (IC50) is 1000 nM in assay [11] and 123 nM in assay [7].
